Columns and labels:
[1] = molecular target: Norwalk virus 3C protease (Norovirus, UniProt Q83883); experiment: Recombinant NV protease fluorogenic; assay type: biochemical; conditions: for IC50 column: designated inactive (percent inhibition < 25): incubated with the enzyme for 30 minutes at an [I]/[S] ratio of 25
[2] = test system: Norwalk norovirus (NV replicon-harboring HG23 cells); experiment: Cell-based NV replicon system; design: species or system Norwalk virus; conditions: NV genome levels at 24 hr post-treatment
Procedure, shortened: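 Norwalk virus replicon-harbouring HG23 cells, 1 day old and 80-90% confluent, were treated with the test compound from 0 (mock-DMSO) to 320 μM. NV genome was measured by qRT-PCR. ED50 was determined from NV genome levels at 24 hr post-treatment.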

HG23 cells = experiment: Cell cytotoxicity assay kit in HG23 cells; assay type: cell-based; conditions: 48 hr of treatment
murine norovirus (MNV) = experiment: Murine norovirus replication in RAW267.4 cells; assay type: cell-based, murine norovirus-1 (MNV-1); conditions: MNV-1 at MOI of 2, TCID50 assay

Sequence of Norwalk virus 3C protease (Q83883 1101-1281): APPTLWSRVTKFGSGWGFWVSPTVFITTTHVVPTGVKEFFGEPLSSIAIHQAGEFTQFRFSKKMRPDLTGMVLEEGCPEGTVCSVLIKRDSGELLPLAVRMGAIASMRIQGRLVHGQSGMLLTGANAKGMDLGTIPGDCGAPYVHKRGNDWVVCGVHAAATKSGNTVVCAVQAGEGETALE

Compound | IC50 column: designated inactive (percent inhibition < 25) [1] | Inhibition of Norwalk virus 3C protease (in words) [1] | ED50 (effective dose that inhibits 50% of norovirus replication) [2] | TD50 (median toxic dose) (HG23 cells) | ED50, replication of murine norovirus (MNV) (murine norovirus (MNV))
O=C[C@H](CC1CCNC1=O)NC(=O)[C@H](Cc1ccccc1)NC(=O)N1CCOCC1 (some centres unmarked) [Compound 2] | Inactive ^a | – | – | – | –
CC(C)C[C@H](NC(=O)OCc1ccccc1)C(=O)N[C@H](CO)CC1CCNC1=O (some centres unmarked) [Compound 3] | Inactive ^a | – | – | – | –
CC(C)C[C@H](NC(=O)OCc1ccccc1)C(=O)N[C@H](C=O)CC1CCNC1=O (some centres unmarked) [Compound 4] | – | dose-dependent inhibition | 2.1 µM | > 320 µM | 5.5 µM
CC(C)C[C@H](NC(=O)CNC(=O)OCc1ccccc1)C(=O)N[C@H](C=O)CC1CCNC1=O (some centres unmarked) [Compound 5] | – | – | 7.8 µM | > 320 µM | 20.3 µM
CC(C)C[C@H](NC(=O)CNC(=O)OCc1ccccc1)C(=O)N[C@H](CO)CC1CCNC1=O (some centres unmarked) [Compound 6] | Inactive ^a | – | – | – | –
CCCC[C@H](NC(=O)CNC(=O)OCc1ccccc1)C(=O)N[C@H](C=O)CC1CCNC1=O (some centres unmarked) [Compound 7] | – | sub-micromolar inhibitor | – | – | –
CCCC[C@H](NC(=O)CNC(=O)OCc1ccccc1)C(=O)N[C@H](CO)CC1CCNC1=O (some centres unmarked) [Compound 8] | Inactive ^a | – | – | – | –
CC(C)C[C@H](NC(=O)OCc1ccccc1)C(=O)N[C@@H](CC1CCNC1=O)C(=O)C(=O)NC(C)C (some centres unmarked) [Compound 10] | Inactive ^a | devoid of inhibitory activity | – | – | –
